Results on 27 molecules are retold here after ChEMBL document CHEMBL5360535, “Expanding the scope of novel 1,2,3-triazole derivatives as new antiparasitic drug candidates” (RSC Med Chem, 2023).

Data set [1] deals with Leishmania donovani. The data set is described as follows: Antileishmanial activity against Leishmania donovani promastigotes assessed as parasite growth inhibition incubated for 72 hrs by alamar blue staining based assay. It is filed as functional, organism-based. A digest of the protocol:
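L. donovani S1 Sudan strain promastigotes were grown at 26 °C in RPMI-1640 (no bicarbonate or pyruvate) with 10% FBS. Compound dilutions were added to cultures at 2 × 10⁶ cells per mL, at final 40, 8 and 1.6 μg mL⁻¹ (footnote: at least six concentrations, each in duplicate). Incubation was 72 h at 26 °C, with Alamar blue read-out. IC50 came from non-linear logistic regression. Experiments were run in triplicate.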

Data set [2] can be described thus: Selectivity index, ratio of IC50 for African green monkey Vero cells to IC50 for Plasmodium falciparum D6. The data set is classed as toxicity, cell-based. Particulars: read-out: Ratio IC50. A digest of the protocol: (§1)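 SI = Vero IC50 (Neutral Red, 48 h) divided by P. falciparum IC50. Parasite IC50 was from asynchronous D6 or W2 cultures (2% hematocrit, 2% parasitemia), with DMSO-dissolved compounds diluted in RPMI-1640. Incubation was 48 h at 37 °C under 90% N₂/5% CO₂/5% O₂, with growth read by pLDH activity (Malstat). Chloroquine and artemisinin were positive controls.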

Data set [3] can be described thus: Cytotoxicity against African green monkey Vero cells incubated for 48 hrs by Neutral Red assay. It is filed as toxicity, cell-based, Chlorocebus sabaeus. The procedure, abridged:
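Vero cells were maintained in RPMI with 10% heat-inactivated FCS, 0.15% NaHCO₃ and penicillin/streptomycin at 37 °C under 5% CO₂. Confluent monolayers were exposed to various concentrations up to a maximum of 4.75 μg mL⁻¹ for 48 h at 37 °C. Viability was read by Neutral Red uptake, with DMSO as negative control. IC50 was taken from the concentration–response curve.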

Data set [4] concerns Plasmodium falciparum. Briefly: Antimalarial activity against chloroquine-sensitive Plasmodium falciparum D6 assessed as parasite growth inhibition incubated for 48 hrs by LDH assay. It is filed as functional, organism-based. The settings on record: D6, 48 h. A digest of the protocol: (§2)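 Asynchronous P. falciparum cultures (2% hematocrit, 2% parasitemia) were exposed to DMSO-dissolved compound dilutions in RPMI-1640. They were held at 37 °C for 48 h in a humidified chamber under 90% N2/5% CO2/5% O2. Growth was read as pLDH activity with Malstat reagent, with medium, RBC and DMSO controls. IC50 came from non-linear logistic dose-response regression, in triplicate.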

Data set [5] has as its system Plasmodium falciparum. Briefly: Antimalarial activity against chloroquine-resistant Plasmodium falciparum W2 assessed as parasite growth inhibition incubated for 48 hrs by LDH assay. The settings on record: W2, 48 h. It is filed as functional, organism-based. The procedure, abridged: as §2
A short description of data set [6]: Selectivity index, ratio of IC50 for African green monkey Vero cells to IC50 for Plasmodium falciparum W2. It is filed as toxicity, cell-based. Particulars: read-out: Ratio IC50. The procedure, abridged:
as §1

Data set [7] deals with Plasmodium falciparum. Briefly: Antiparasitic activity against chloroquine-resistant Plasmodium falciparum W2 infected in red blood cells assessed as inhibition of parasite growth by HRP2 assay. The data set is classed as functional, organism-based, Red blood cell. Particulars: W2, Erythrocyte.

Structures are written as SMILES.

For the molecule `CC(C)=CCC/C(C)=C/CC/C(C)=C\Cn1cc(C(C)(C)O)nn1`, in data set [1], the IC50 was determined as 63.4 µM.
With `CCCCCCCCCCn1cc(C(=O)OC)nn1`, the values for the IC50 in data set [1], in data set [4] and in data set [5] were 78.5 µM, 11.2 µM and 6.73 µM, respectively. In addition, the selectivity ratio in data set [2] is over 1.58; in data set [6] it was over 2.64. For the same molecule, in data set [3], the IC50 at 48 h is over 17.8 µM.
On to `CC(C)=CCC/C(C)=C/CC/C(C)=C\Cn1cc(C(C)O)nn1` (stereo not drawn), for which, in data set [1], the IC50 was determined as 59.9 µM.
On the same count and under the same terms, next, `COC(=O)c1cn(Cc2ccccc2)nn1`: 92.1 µM.
Regarding `CCCCCCCCCCc1cn(Cc2ccccc2)nn1`, the selectivity ratio in data set [2] was over 1.44; in data set [6], over 1.48. In data set [3], this molecule gave an IC50 at 48 h of over 15.9 µM. Also, the IC50 is 11 µM in data set [4] and 10.7 µM in data set [5].
As to `CCCCCCCCc1cn(C/C=C/c2ccccc2)nn1`, the figures for the selectivity ratio in data set [2] and in data set [6] were over 1.48 and over 1.58, respectively. Further, the IC50 at 48 h in data set [3] was over 16 µM. Moreover, the 50% inhibitory concentration (IC50) in data set [4] is 10.8 µM; in data set [5], 10.1 µM.
`CC(C)=CCC/C(C)=C/CC/C(C)=C/Cn1cc(C(C)(C)O)nn1`: the IC50 was 48.3 µM in data set [1], 2.35 µM in data set [4] and 1.99 µM in data set [5]. The selectivity ratio in data set [2] is over 6.09; in data set [6], over 7.2. In data set [3], the IC50 at 48 h was over 14.3 µM.
As for `C(=C\c1ccccc1)/Cn1cc(-c2ccccc2)nn1`, the selectivity ratio in data set [2] is over 1.58; in data set [6], over 1.4. The molecule also returned a 50% inhibitory concentration (IC50) at 48 h in data set [3] of over 18.2 µM. Also, the values for the concentration for half-maximal inhibition (IC50) in data set [4] and in data set [5] were 11.5 µM and 13 µM, respectively.
Consider `O=Cn1cc(-c2ccnc3cc(Cl)ccc23)nn1`, for which the half-maximal inhibitory concentration (IC50) in data set [7] was found to be 1.4 µM.
As to `CC(C)=CCC/C(C)=C/CC/C(C)=C\Cn1cc(CCO)nn1`, the IC50 in data set [1] is 63 µM; in data set [4], 2.74 µM; in data set [5], 2.05 µM. Besides, the selectivity ratio in data set [2] was over 5.46; in data set [6], over 7.31. Moreover, the IC50 at 48 h in data set [3] was over 15 µM.
With `C[C@@H]1CC[C@H]2[C@@H](C)C(=O)O[C@@H]3O[C@@]4(C)CC[C@@H]1[C@]32OO4` [ARTEMISININ], the selectivity ratio in data set [2] and in data set [6] was over 179 throughout.
As for `CCCCCc1cn(C/C=C(\C)CC/C=C(\C)CCC=C(C)C)nn1`, the selectivity ratio in data set [2] is over 3.96; in data set [6], over 2.07. In data set [3], this molecule had a half-maximal inhibitory concentration (IC50) at 48 h of over 13.8 µM. Besides, the IC50 worked out at 3.49 µM in data set [4] and 6.69 µM in data set [5].
With `CC(C)=CCC/C(C)=C/CC/C(C)=C/Cn1cc(CCO)nn1`, the IC50 in data set [1] was 63 µM.
Consider `c1ccc(Cn2cc(-c3ccccc3)nn2)cc1`, for which the IC50 in data set [1] worked out at 85 µM.
As to `CCCc1cn(C/C=C/c2ccccc2)nn1`, the selectivity ratio in data set [2] and in data set [6] was under 1 throughout. In data set [3], this molecule displayed an IC50 at 48 h of over 20.9 µM. Further, the IC50 in data set [4] came out at 20.9 µM; in data set [5] it was 22 µM.
Consider `CCCCCCCCc1cn(Cc2ccccc2)nn1`, for which the concentration for half-maximal inhibition (IC50) in data set [1] is 22.1 µM.
Consider `CCCCCc1cn(CCCc2ccccc2)nn1`, for which the results for the selectivity ratio in data set [2] and in data set [6] were over 1.13 and over 1.7, respectively. Moreover, in data set [3], the IC50 at 48 h is over 18.5 µM. Further, the results for the IC50 in data set [4] and in data set [5] were 16.3 µM and 10.9 µM, respectively.
In the same order, the values of `CCCCCCCCn1cc(CO)nn1` are over 1.7, over 3.39, over 22.5 µM, 13.3 µM and 6.63 µM.
Turning to `CCCCCc1cn(C/C=C/c2ccccc2)nn1`, the IC50 in data set [1] was found to be 74.4 µM.
Regarding `COC(=O)c1cn(CC=C(C)C)nn1`, the selectivity ratio is over 1 in data set [2] and 1.06 in data set [6]. In data set [3], this molecule yielded an IC50 at 48 h of over 24.3 µM. Also, the IC50 in data set [4] came out at 24.3 µM; in data set [5], 23.1 µM.
Consider `CC(C)=CCC/C(C)=C/CC/C(C)=C/Cn1cc(C(C)O)nn1` (stereo not drawn), for which, in data set [1], the IC50 is 56.7 µM.
Same read-out and setting: the result for `CC(C)=CCC/C(C)=C/CC/C(C)=C\Cn1cc(CO)nn1` reads 59.3 µM.
For `CCOC(=O)Cn1cc(C(=O)OC)nn1`, the selectivity ratio in data set [2] and in data set [6] was over 1.7 each time. The molecule further returned an IC50 at 48 h in data set [3] of over 20.9 µM. Also, the IC50 in data set [4] and in data set [5] was 12.3 µM in each case.
In the case of `c1ccc(CCCn2cc(-c3ccccc3)nn2)cc1`, the IC50 in data set [1] worked out at 68.4 µM.
As for `CCCc1cn(CCCc2ccccc2)nn1`, the results for the selectivity ratio in data set [2] and in data set [6] were over 1.36 and over 1.83, respectively. Besides, the IC50 at 48 h in data set [3] was over 20.7 µM. Besides, the IC50 in data set [4] was determined as 15.3 µM; in data set [5], 11.3 µM.
As for `O=C(O)c1cn(Cc2ccccc2)nn1`, the IC50 in data set [1] was found to be 18.7 µM.
The same measure, in the same setting: the result for `CC(C)=CCC/C(C)=C/CC/C(C)=C/Cn1cc(CO)nn1` reads 56 µM.
